Converted amounts (≈) assume the structure as drawn. The source made the active and inactive calls. The calls are words filed in the database; no cut-off is given here.
Legend:
Enterococcus faecalis [1] = assay: Antibacterial activity against Enterococcus faecalis ATCC 29212 assessed as inhibition zone after 18 hrs by disk diffusion method; type: functional, organism-based
Summary of the method: (§1)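 Samples were prepared at 10 mg/mL in water, and 50 µL was applied to 8 mm paper disks. Disks were placed on Mueller-Hinton agar in 9 cm dishes, pre-inoculated with a suspension made from one colony in distilled water. Plates were incubated 18 h at 37 °C, then the inhibition zone was measured.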

Escherichia coli [2] = assay: Antibacterial activity against Escherichia coli ATCC 25922 assessed as inhibition zone after 18 hrs by disk diffusion method; type: functional, organism-based; summary of the method: as §1
Staphylococcus aureus [3] = assay: Antibacterial activity against Staphylococcus aureus ATCC 25923 assessed as inhibition zone after 18 hrs by disk diffusion method; type: functional, organism-based; summary of the method: as §1
Enterococcus faecalis [4] = assay: Antibacterial activity against Enterococcus faecalis ATCC 29212 assessed as clear zone after 18 hrs by TLC bioautography; type: functional, organism-based
Summary of the method: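 After the TLC run, the solvent was evaporated. Plates were overlaid with Mueller-Hinton agar seeded with bacteria in nutrient broth and incubated 18 h at 37 °C in a humidified chamber. They were then sprayed with p-iodonitrotetrazolium bromide (2 mg/mL) and incubated 2 h. Clear zones were scored as antibacterial activity.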

Pseudomonas aeruginosa [5] = assay: Antibacterial activity against Pseudomonas aeruginosa ATCC 27853 assessed as inhibition zone after 18 hrs by disk diffusion method; type: functional, organism-based; summary of the method: as §1
Staphylococcus aureus [6] = assay: Antibacterial activity against Staphylococcus aureus assessed as growth inhibition by liquid microdilution assay; type: functional
Summary of the method: (§2)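 MIC was determined by liquid broth microdilution growth inhibition against standard strains.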

Escherichia coli [7] = assay: Antibacterial activity against Escherichia coli assessed as growth inhibition by liquid microdilution assay; type: functional; summary of the method: as §2
Enterococcus faecalis [8] = assay: Antibacterial activity against Enterococcus faecalis assessed as growth inhibition by liquid microdilution assay; type: functional; summary of the method: as §2
Pseudomonas aeruginosa [9] = assay: Antibacterial activity against Pseudomonas aeruginosa as growth inhibition by liquid microdilution assay; type: functional; summary of the method: as §2

| MIC (Staphylococcus aureus [6]) [µg/mL] | MIC (Escherichia coli [7]) [µg/mL] | MIC (Enterococcus faecalis [8]) [µg/mL] | MIC (Pseudomonas aeruginosa [9]) [µg/mL] | SMILES | inhibition (Enterococcus faecalis [1]) | inhibition (Escherichia coli [2]) | inhibition (Staphylococcus aureus [3]) | inhibition (Enterococcus faecalis [4]) | inhibition (Pseudomonas aeruginosa [5]) |
| --- | --- | --- | --- | --- | --- | --- | --- | --- | --- |
|  |  |  |  | C[C@@H]1O[C@@H](O[C@H]2C(OC(=O)[C@]34CCC(C)(C)C[C@H]3C3=CC[C@@H]5[C@@]6(C)C[C@@H](O)[C@H](O[C@@H]7O[C@H](CO)[C@@H](O)[C@H](O)[C@H]7O)[C@@](C)(CO)[C@@H]6CC[C@@]5(C)[C@]3(C)CC4)O[C@H](CO)[C@@H](O)[C@@H]2O)[C@H](O)[C@H](O)[C@H]1O (stereo partly drawn) | Active | Active | Active | Active | Active |
|  |  |  |  | C[C@@H]1O[C@@H](O[C@H]2[C@H](OC(=O)[C@]34CCC(C)(C)C[C@H]3C3=CC[C@@H]5[C@@]6(C)C[C@@H](O)[C@H](O[C@@H]7O[C@H](CO)[C@@H](O)[C@H](O)[C@H]7O)C(C)(C)[C@@H]6CC[C@@]5(C)[C@]3(C)CC4)O[C@H](CO)[C@@H](O)[C@@H]2O)[C@H](O)[C@H](O)[C@H]1O | Active | Active | Active | Active | Active |
|  |  |  |  | C[C@H]1[C@H](C)CC[C@]2(C(=O)OC3O[C@H](CO)[C@@H](O)[C@H](O)[C@H]3O[C@@H]3O[C@@H](C)[C@H](O)[C@@H](O)[C@H]3O)CC[C@]3(C)C(=CC[C@@H]4[C@@]5(C)C[C@@H](O)[C@H](O[C@@H]6O[C@H](CO)[C@@H](O)[C@H](O)[C@H]6O)[C@@](C)(CO)[C@@H]5CC[C@]43C)[C@H]12 (stereo partly drawn) | Active | Active | Active | Active | Active |
| 64 | > 128 | 64 | > 128 | CC1(C)CC[C@]2(C(=O)O)CC[C@]3(C)C(=CC[C@@H]4[C@@]5(C)C[C@@H](O)[C@H](O)[C@@](C)(CO)[C@@H]5CC[C@]43C)[C@@H]2C1 [ARJUNOLIC ACID] |  |  |  |  |  |
| > 128 | > 128 | 128 | > 128 | C[C@H]1[C@H](C)CC[C@]2(C(=O)O)CC[C@]3(C)C(=CC[C@@H]4[C@@]5(C)C[C@@H](O)[C@H](O)[C@@](C)(CO)[C@@H]5CC[C@]43C)[C@H]12 [ASIATIC ACID] |  |  |  |  |  |
| 64 | > 128 | 16 | > 128 | CC1(C)CC[C@]2(C(=O)O)CC[C@]3(C)C(=CC[C@@H]4[C@@]5(C)C[C@@H](O)[C@H](O)C(C)(C)[C@@H]5CC[C@]43C)[C@@H]2C1 [MASLINIC ACID] |  |  |  |  |  |
| > 128 | > 128 | 16 | > 128 | CC1(C)CC[C@]2(C(=O)O)CC[C@]3(C)C(=CC[C@@H]4[C@@]5(C)CC[C@H](O)C(C)(C)[C@@H]5CC[C@]43C)[C@@H]2C1 [OLEANOLIC_ACID] |  |  |  |  |  |
| 128 | > 128 | 16 | > 128 | C[C@H]1[C@H](C)CC[C@]2(C(=O)O)CC[C@]3(C)C(=CC[C@@H]4[C@@]5(C)CC[C@H](O)C(C)(C)[C@@H]5CC[C@]43C)[C@H]12 [URSOLIC ACID] |  |  |  |  |  |

| SMILES | MIC (Staphylococcus aureus [6]) [µg/mL] | MIC (Escherichia coli [7]) [µg/mL] | MIC (Enterococcus faecalis [8]) [µg/mL] | MIC (Pseudomonas aeruginosa [9]) [µg/mL] | inhibition (Enterococcus faecalis [1]) | inhibition (Escherichia coli [2]) | inhibition (Staphylococcus aureus [3]) | inhibition (Enterococcus faecalis [4]) | inhibition (Pseudomonas aeruginosa [5]) |
| --- | --- | --- | --- | --- | --- | --- | --- | --- | --- |
| CC(C)(O/N=C(\C(=O)N[C@@H]1C(=O)N2C(C(=O)[O-])=C(C[n+]3ccccc3)CS[C@H]12)c1csc(N)n1)C(=O)O [CEFTAZIDIME] |  | 10 |  | 10 (≈ 18.3 µM) |  |  |  |  |  |
| C[C@H]1[C@H](C)CC[C@]2(C(=O)O)CC[C@]3(C)C(=CC[C@@H]4[C@@]5(C)C[C@@H](O)[C@H](O)C(C)(C)[C@@H]5CC[C@]43C)[C@H]12 [COROSOLIC ACID] | 32 | > 128 | 32 | > 128 |  |  |  |  |  |
| CN[C@H](CC(C)C)C(=O)N[C@H]1C(=O)N[C@@H](CC(N)=O)C(=O)N[C@H]2C(=O)N[C@H]3C(=O)N[C@H](C(=O)N[C@H](C(=O)O)c4cc(O)cc(O)c4-c4cc3ccc4O)[C@H](O)c3ccc(c(Cl)c3)Oc3cc2cc(c3O[C@@H]2O[C@H](CO)[C@@H](O)[C@H](O)[C@H]2O[C@H]2C[C@](C)(N)[C@H](O)[C@H](C)O2)Oc2ccc(cc2Cl)[C@H]1O [VANCOMYCIN] | 2.5 |  | 2.5 |  |  |  |  |  |  |
